In PMC4569539 (Bioorganic & medicinal chemistry letters, 2015):
Read-outs that look alike come from different tables or passages of the source.

Columns and labels:
[1] = Brain and plasma pharmacokinetics after ip administration of 5 mg/kg; assay type: in vivo; settings: mice, after ip injection of 5 mg/kg of 4
In short: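 Mice received the test compound at 5 mg/kg ip. Brain and plasma levels were followed over time to give elimination rates from each compartment. In a repeat-dose arm, tissues were sampled 4 h after a single 5 mg/kg ip dose or 4 h after the second of two doses given 4 h apart. Brain-to-plasma concentration ratios were calculated for each regimen.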

acetylated α-tubulin = assay: Acetylated α-tubulin in brain homogenates after repeated dosing; assay type: in vivo; settings: normal mice, 1 day after two 5 mg/kg doses (ip)
[2] = assay type: in vivo; settings: plasma concentration after ip versus oral administration
[3] = cited from earlier work
[4] = stated as known for 1 and related congeners, no reference given; cited from earlier work

Row | distribution of metabolites in brain and plasma samples [1] | Compound | brain penetration [3] | differential between brain and plasma half-life [3] | further results
1 | detected predominantly in plasma | C[C@H](Nc1c(-c2c(F)cc(O)cc2F)c(Cl)nc2ncnn12)C(F)(F)F [compound 6] |  |  | 
2 |  | C[C@H](Nc1c(-c2c(F)cc(OCCCO)cc2F)c(Cl)nc2ncnn12)C(F)(F)F [compound 4, (S)-3-(4-(5-Chloro-7-((1,1,1-trifluoropropan-2-yl)amino)-[1,2,4]triazolo[1,5-a]pyrimidin-6-yl)-3,5-difluorophenoxy)-propan-1-ol] |  |  | acetylated α-tubulin (marker of stable MTs) in brain homogenates (acetylated α-tubulin): significant elevation; oral bioavailability [2]: orally bioavailable
3 |  | C/C(=C\c1csc(C)n1)[C@@H]1C[C@@H]2O[C@]2(C)CCC[C@H](C)[C@H](O)[C@@H](C)C(=O)C(C)(C)[C@@H](O)CC(=O)O1 [epothilone B] | brain penetrant | large differential | 
4 |  | CNCCCOc1cc(F)c(-c2c(Cl)nc3ncnn3c2N[C@@H](C)C(F)(F)F)c(F)c1 [compound 1, cevipabulin] |  |  | oral bioavailability [4]: orally bioavailable
5 | detected predominantly in plasma | C[C@H](Nc1c(-c2c(F)cc(OCCC(=O)O)cc2F)c(Cl)nc2ncnn12)C(F)(F)F [compound 5] |  |  | 
6 |  | C/C1=C/C[C@@H](/C(C)=C/c2csc(C)n2)OC(=O)C[C@H](O)C(C)(C)C(=O)[C@H](C)[C@@H](O)[C@@H](C)CCC1 [epothilone D] | brain penetrant | large differential | 
